Biological target: T1, NAD-dependent protein deacetylase sirtuin-2 (Homo sapiens, UniProt Q8IXJ6)
T1 sequence (Q8IXJ6 whole entry): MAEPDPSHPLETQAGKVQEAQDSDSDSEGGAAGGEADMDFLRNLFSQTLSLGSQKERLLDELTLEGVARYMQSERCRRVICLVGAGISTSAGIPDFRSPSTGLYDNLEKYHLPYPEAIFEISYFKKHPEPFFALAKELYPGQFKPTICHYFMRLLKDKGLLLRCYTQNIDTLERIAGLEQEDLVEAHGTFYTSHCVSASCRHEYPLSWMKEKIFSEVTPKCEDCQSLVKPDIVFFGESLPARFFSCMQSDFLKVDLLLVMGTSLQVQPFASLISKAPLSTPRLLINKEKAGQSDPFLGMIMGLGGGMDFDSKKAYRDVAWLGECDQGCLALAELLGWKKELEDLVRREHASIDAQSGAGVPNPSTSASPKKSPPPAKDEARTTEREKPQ
Experiment: Inhibition of human recombinant SIRT2 using Fluor de Lys-SIRT as substrate incubated for 60 mins prior to substrate addition measured after 60 mins by fluorimetric analysis
Outline: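 Human recombinant SIRT2 preincubated with 1 mM NAD⁺ and serial compound dilutions for 60 min at 37 °C, then 25 μM Fluor de Lys-SIRT substrate added. Reaction stopped at 60 min with Developer II containing nicotinamide. Fluorescence read 45 min later at ex 360/em 460 nm. % inhibition taken against control wells. IC₅₀ obtained by regression of log[Inh] vs logit % inhibition; means of ≥3 experiments.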

IC50: 1000 nM
Structure (SMILES): NC(=O)c1ccccc1Nc1cccc(OCCc2ccccc2)c1
